From ChEMBL document CHEMBL3865803, “Bicyclic octahydrocyclohepta[b]pyrrol-4(1H)one derivatives as novel selective anti-hepatitis C virus agents” (Eur J Med Chem, 2016) come the findings set out here.

A word on the inhibition: it is the drop in the measured response relative to a control, in per cent. The EC50 is the concentration giving half of the maximal effect. By CC50 is commonly meant the concentration at which the toxic effect on the cells reaches its halfway point. The low end stands for harm at low concentration, the high end for better tolerance by the cells.

Data set [1] deals with Hepatitis C virus. Nature of the data set: Antiviral activity against HCV genotype 1b infected in human Huh7/Rep-Feo1b replicon cells assessed as inhibition of viral RNA replication at 50 uM measured after 48 hrs by luciferase reporter gene assay relative to control. The format is functional, Hepacivirus hominis. As to conditions: Huh-7, 48 h. The gist of the method:
(§1)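 Replicon cells (gt1b firefly luciferase; gt2a Renilla luciferase) in DMEM/10% FBS with G418, ~1 × 10^4 cells/well, dosed 12 h after seeding with 50 µM compound or DMSO (1% final) for 48 h at 37 °C. Cells were PBS-washed and luciferase read; % inhibition was taken versus DMSO-treated cells, mean±SD, n=3.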
Background: Replicon systems follow genome replication, usually without infectious particles.

For data set [2], the system named is Hepatitis C virus. Nature of the data set: Antiviral activity against HCV genotype 1b infected in human Huh7/Rep-Feo1b replicon cells assessed as inhibition of viral RNA replication measured after 48 hrs by luciferase reporter gene assay. The format is functional, cell-based, Hepacivirus hominis. As to conditions: Huh-7, 48 h. The method, boiled down:
(§2)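 EC50 from concentration-response in replicon cells (gt1b firefly, gt2a Renilla luciferase reporter) maintained with G418. Compound added 12 h post-seeding (~1 × 10^4 cells/well), 48 h exposure, DMSO 1% final. Luciferase was compared with DMSO controls; the value is the mean ± SD of three independent 8-12 point quarter-log dilution series, calculated with CalcuSyn.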

The test system of data set [3] is Hepatitis C virus. As to the kind of experiment: Antiviral activity against HCV genotype 2a infected in human Huh7.5-FGR-JC1-Rluc2A replicon cells assessed as inhibition of viral RNA replication at 50 uM measured after 48 hrs by luciferase reporter gene assay relative to control. The class given is functional, Hepacivirus hominis. The conditions noted are these: Huh-7, 48 h. The method, boiled down: as §1

Data set [4] concerns Hepatitis C virus. As to the kind of experiment: Antiviral activity against Hepatitis C virus genotype 1b infected in human MH14 cells assessed as inhibition of viral RNA replication after 48 hrs by quantitative RT-PCR analysis. The class given is functional, cell-based. The method, boiled down:
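MH-14 cells carrying HCV subgenomic replicons, in 12-well plates, were treated with a range of concentrations or DMSO 12 h after seeding. Cellular HCV RNA was quantified by qRT-PCR with HCV-specific primers, using β-actin primers as reference.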

Data set [5] concerns Hepatitis C virus. As to the kind of experiment: Antiviral activity against HCV genotype 2a infected in human Huh7.5-FGR-JC1-Rluc2A replicon cells assessed as inhibition of viral RNA replication incubated for 48 hrs by luciferase reporter gene assay. The format is functional, cell-based, Hepacivirus hominis. As to conditions: Huh-7, 48 h. The gist of the method: as §2
Data set [6] in a line: Cytotoxicity against human Huh7.5 cells measured after 48 hrs by MTS assay. The class given is toxicity, cell-based, Huh-7. As to conditions: Huh7.5 cells. The method, boiled down:
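Parental Huh7.5 cells were treated 12 h after seeding with 8-10 dilutions of compound or DMSO (1% final) for 48 h at 37 °C. Viability was read by MTS bioreduction to formazan. CC50 is the concentration halving the MTS signal, mean ± SD of three independent experiments.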

Data set [7] can be described thus: Selectivity index, ratio of CC50 for human Huh7.5 cells to EC50 for HCV genotype 2a infected in human Huh7.5-FGR-JC1-Rluc2A replicon cells. Also noted: species or system Huh-7.
Data set [8] can be described thus: Selectivity index, ratio of CC50 for human Huh7.5 cells to EC50 for HCV genotype 1b infected in human Huh7/Rep-Feo1b replicon cells. Also noted: species or system Huh-7.

With `CCOC(=O)[C@@H]1C[C@@H]2/C(=N/Nc3ccccc3)CCCC[C@@H]2N1S(=O)(=O)c1ccc(C)cc1` (racemic), the inhibition at 50 µM in data set [1] was determined as 88%; in data set [3], 70%. For the same compound, the EC50 in data set [2] stood at 1800 nM; in data set [4] (MH14, 48 h) it was 3.82 µM; in data set [5], 4.5 µM. Moreover, in data set [4] (Hepacivirus hominis), the inhibition result was “Dose-dependent effect”. Moreover, in data set [6], the CC50 at 48 h is over 200 µM. Further, the “Ratio CC50/EC50” value came to 44.2 in data set [7] and 112.4 in data set [8].
